Assays:
[1] = target: T1, Alpha-1D adrenergic receptor (Homo sapiens) (UniProt P25100); assay: Displacement of [3H]-Prazosin from human recombinant adrenergic Alpha1D receptor expressed in cells at 10 uM after 90 mins by microbeta scintillation counting method relative to control; type: cell-based
T1 sequence (whole entry): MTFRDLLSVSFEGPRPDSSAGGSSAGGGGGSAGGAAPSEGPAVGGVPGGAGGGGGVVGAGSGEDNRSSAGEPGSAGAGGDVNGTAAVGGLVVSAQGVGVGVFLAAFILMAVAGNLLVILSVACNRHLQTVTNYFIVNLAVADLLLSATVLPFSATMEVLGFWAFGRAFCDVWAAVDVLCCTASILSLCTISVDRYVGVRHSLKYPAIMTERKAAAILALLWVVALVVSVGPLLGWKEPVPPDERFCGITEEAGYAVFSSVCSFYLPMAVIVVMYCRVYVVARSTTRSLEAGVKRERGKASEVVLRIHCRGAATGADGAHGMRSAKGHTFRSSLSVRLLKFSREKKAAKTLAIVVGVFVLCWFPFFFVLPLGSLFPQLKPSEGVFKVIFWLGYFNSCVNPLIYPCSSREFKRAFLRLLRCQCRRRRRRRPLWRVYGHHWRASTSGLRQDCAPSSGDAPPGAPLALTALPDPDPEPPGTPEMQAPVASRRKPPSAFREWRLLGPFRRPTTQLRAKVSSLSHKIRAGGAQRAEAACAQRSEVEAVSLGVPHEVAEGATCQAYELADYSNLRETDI

[2] = target: GABA-A receptor; anion channel (Rattus norvegicus) (UniProt O09028+P15431+P18506+P18508+P19969+P20236+P23574+P23576+P28471+P28473+P30191+P62813+P63079+P63138+Q91ZM7+Q9ES14); assay: Displacement of [3H]-Muscimol from GABAA receptor in rat brain at 10 uM incubated for 90 mins by microbeta scintillation counting method relative to control; type: tissue-based
Outline: (§1)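 Radioligand binding run by the NIMH Psychoactive Drug Screening Program. […] Otherwise Ki comes from sigmoidal curve fits of triplicate measurements in a single experiment, or is averaged over repeated experiments each run in triplicate.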

[3] = target: T2, Alpha-2B adrenergic receptor (Homo sapiens, UniProt P18089); assay: Displacement of [3H]-Rauwolscine from human recombinant adrenergic Alpha2B receptor expressed in HEKT cells after 90 mins by microbeta scintillation counting method; type: cell-based
T2 sequence (P18089 whole entry): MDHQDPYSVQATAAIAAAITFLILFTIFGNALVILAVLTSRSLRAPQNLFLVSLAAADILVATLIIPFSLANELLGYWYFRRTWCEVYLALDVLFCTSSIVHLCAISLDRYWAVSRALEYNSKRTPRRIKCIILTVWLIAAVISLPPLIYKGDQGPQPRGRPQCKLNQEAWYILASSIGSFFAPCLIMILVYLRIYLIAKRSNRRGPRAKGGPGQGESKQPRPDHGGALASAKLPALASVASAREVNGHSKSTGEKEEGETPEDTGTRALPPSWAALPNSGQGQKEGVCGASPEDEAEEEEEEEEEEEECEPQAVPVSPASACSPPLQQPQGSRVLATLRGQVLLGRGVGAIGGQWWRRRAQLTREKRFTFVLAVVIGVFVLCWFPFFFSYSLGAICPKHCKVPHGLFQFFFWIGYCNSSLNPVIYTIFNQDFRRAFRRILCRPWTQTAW
Outline: (§2)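 Radioligand binding was run by the NIMH Psychoactive Drug Screening Program. Compounds were first screened at 10 μM. Those giving ≥50% binding were taken to full competition curves. Ki is reported as pKi from a sigmoidal curve fit of triplicate measurements in a single experiment; the error is the curve-fit error.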

[4] = target: T3, 5-hydroxytryptamine receptor 1D (Homo sapiens, UniProt P28221); assay: Displacement of [3H]5-CT from human recombinant 5-HT1D receptor transiently expressed in HEKT cells after 90 mins by microbeta scintillation counting method; type: cell-based; outline: as §2
T3 sequence (P28221 whole entry): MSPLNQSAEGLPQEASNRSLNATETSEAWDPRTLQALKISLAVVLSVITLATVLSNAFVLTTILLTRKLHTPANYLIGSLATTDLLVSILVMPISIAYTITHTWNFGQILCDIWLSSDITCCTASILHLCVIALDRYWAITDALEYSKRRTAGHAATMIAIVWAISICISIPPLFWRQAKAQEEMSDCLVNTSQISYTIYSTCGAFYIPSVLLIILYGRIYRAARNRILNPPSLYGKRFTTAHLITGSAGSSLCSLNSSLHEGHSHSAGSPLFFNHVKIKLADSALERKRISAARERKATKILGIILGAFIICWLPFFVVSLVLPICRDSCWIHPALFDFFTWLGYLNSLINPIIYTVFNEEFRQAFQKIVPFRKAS

D(1B) dopamine receptor = D(1B) dopamine receptor (Homo sapiens, UniProt P21918); assay: Displacement of [3H]-SCH23390 from human recombinant dopamine D5 receptor expressed in HEKT cells at 10 uM after 90 mins by microbeta scintillation counting method relative to control; type: cell-based
Chain of D(1B) dopamine receptor (P21918 whole entry): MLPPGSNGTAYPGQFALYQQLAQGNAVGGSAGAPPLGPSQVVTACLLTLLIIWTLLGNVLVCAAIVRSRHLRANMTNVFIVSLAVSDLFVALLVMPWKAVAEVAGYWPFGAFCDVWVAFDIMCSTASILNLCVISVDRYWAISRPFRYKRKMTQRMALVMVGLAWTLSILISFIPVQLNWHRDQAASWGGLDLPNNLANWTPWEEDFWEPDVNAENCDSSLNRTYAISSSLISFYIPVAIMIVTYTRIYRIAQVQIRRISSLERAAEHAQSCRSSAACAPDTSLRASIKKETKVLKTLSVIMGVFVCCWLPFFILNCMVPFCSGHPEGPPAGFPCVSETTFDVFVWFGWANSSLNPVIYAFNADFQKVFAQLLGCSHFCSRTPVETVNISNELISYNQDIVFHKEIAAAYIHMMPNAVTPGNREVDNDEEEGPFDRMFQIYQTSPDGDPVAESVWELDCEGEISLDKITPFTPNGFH

[5] = target: T3, 5-hydroxytryptamine receptor 1D; assay: Displacement of [3H]5-CT from human recombinant 5-HT1D receptor transiently expressed in HEKT cells at 10 uM after 90 mins by microbeta scintillation counting method relative to control; type: cell-based
[6] = target: Sodium-dependent dopamine transporter (Homo sapiens, UniProt Q01959); assay: Displacement of [3H]-Win35428 from human recombinant DAT receptor expressed in stable HEK cells after 90 mins by microbeta scintillation counting method; type: cell-based; outline: as §2
Chain of Sodium-dependent dopamine transporter (Q01959 whole entry): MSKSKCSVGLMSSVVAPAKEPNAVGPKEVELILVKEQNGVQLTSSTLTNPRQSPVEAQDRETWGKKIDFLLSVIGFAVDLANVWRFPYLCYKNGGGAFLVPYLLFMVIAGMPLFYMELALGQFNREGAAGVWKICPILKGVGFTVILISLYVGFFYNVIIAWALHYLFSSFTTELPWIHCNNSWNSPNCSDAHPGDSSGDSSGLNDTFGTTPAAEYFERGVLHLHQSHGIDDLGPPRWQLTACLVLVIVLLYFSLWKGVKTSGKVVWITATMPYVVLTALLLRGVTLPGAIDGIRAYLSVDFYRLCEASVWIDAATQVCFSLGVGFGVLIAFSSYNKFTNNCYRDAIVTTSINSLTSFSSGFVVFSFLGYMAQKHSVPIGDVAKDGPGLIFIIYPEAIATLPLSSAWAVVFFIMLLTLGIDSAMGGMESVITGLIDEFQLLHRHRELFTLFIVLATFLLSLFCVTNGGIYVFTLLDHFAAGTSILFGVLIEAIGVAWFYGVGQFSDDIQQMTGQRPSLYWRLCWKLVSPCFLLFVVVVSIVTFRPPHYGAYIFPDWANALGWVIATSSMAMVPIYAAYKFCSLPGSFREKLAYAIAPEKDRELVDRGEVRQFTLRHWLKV

[7] = target: T4, Alpha-2C adrenergic receptor (Homo sapiens, UniProt P18825); assay: Displacement of [3H]-Rauwolscine from human recombinant adrenergic Alpha2C receptor expressed in stable MDCK cells after 90 mins by microbeta scintillation counting method; type: cell-based; outline: as §2
T4 sequence (P18825 whole entry): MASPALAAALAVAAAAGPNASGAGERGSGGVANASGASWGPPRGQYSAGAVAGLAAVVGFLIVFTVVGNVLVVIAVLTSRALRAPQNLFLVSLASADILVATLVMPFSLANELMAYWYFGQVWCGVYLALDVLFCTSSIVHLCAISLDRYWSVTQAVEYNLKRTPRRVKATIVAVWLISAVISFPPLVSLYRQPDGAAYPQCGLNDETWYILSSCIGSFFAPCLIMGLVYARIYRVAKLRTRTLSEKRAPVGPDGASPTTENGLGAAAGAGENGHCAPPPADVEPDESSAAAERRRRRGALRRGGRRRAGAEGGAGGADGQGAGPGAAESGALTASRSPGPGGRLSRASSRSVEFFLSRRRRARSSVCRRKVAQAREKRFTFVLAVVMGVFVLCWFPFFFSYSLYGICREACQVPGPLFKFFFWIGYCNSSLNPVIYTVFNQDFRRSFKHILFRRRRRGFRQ

[8] = target: T5, Muscarinic acetylcholine receptor M3 (Homo sapiens, UniProt P20309); assay: Displacement of [3H]-QNB/[3H]-NMS from human recombinant Muscarinic acetylcholine M3 receptor expressed in stable CHO cells at 10 uM after 90 mins by microbeta scintillation counting method relative to control; type: cell-based
Target sequence in this assay (P20309 whole entry, looked up): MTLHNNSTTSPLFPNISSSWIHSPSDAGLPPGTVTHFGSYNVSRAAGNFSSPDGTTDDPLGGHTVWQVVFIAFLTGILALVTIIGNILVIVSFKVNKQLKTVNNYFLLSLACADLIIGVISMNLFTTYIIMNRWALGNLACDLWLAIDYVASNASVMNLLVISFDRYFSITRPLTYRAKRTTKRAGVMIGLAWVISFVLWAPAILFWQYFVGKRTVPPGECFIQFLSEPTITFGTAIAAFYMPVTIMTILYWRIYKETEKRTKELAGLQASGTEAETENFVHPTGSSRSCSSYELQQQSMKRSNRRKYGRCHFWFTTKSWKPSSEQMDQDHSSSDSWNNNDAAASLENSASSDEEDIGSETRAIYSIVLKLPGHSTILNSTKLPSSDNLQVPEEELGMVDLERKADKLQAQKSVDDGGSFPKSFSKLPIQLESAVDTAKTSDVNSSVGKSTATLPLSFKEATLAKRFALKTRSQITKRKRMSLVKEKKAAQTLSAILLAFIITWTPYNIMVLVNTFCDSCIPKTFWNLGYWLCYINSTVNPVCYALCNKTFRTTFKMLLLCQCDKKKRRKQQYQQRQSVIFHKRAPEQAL

[9] = Displacement of [3H]-Flunitrazepam from BZP receptor in rat brain after 90 mins by microbeta scintillation counting method; type: tissue-based
Outline: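 Radioligand binding run by the NIMH Psychoactive Drug Screening Program. Otherwise Ki comes from sigmoidal curve fits of triplicate measurements in a single experiment, or is averaged over repeated experiments each run in triplicate.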

[10] = target: Beta-3 adrenergic receptor (Homo sapiens, UniProt P13945); assay: Displacement of [3H]-CGP12177 from human recombinant adrenergic Beta3 receptor expressed in Flp-In HEK cells after 90 mins by microbeta scintillation counting method; type: cell-based; outline: as §1
Chain of Beta-3 adrenergic receptor (P13945 whole entry): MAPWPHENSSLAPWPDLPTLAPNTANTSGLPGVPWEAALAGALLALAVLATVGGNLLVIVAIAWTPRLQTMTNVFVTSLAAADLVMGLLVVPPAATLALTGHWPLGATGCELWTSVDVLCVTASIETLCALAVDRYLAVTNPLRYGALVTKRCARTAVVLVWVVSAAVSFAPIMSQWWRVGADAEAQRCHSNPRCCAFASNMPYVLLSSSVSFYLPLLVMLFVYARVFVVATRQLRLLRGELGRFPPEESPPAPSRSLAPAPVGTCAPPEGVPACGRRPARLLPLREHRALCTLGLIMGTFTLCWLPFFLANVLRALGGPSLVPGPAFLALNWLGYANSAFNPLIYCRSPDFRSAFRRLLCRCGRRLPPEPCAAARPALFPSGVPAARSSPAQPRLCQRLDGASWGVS

[11] = target: Delta-type opioid receptor (Homo sapiens, UniProt P41143); assay: Displacement of [3H]-DADLE from human recombinant DOR receptor expressed in stable HEK cells after 90 mins by microbeta scintillation counting method; type: cell-based; outline: as §1
Chain of Delta-type opioid receptor (P41143 whole entry): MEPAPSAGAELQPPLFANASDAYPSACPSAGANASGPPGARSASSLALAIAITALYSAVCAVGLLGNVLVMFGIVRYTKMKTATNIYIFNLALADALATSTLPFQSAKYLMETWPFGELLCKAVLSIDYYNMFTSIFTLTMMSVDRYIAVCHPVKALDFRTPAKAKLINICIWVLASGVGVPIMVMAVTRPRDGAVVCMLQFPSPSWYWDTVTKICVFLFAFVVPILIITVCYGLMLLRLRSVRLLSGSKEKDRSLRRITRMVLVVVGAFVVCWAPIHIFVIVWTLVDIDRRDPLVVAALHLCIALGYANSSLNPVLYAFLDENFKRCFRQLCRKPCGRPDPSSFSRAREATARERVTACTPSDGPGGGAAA

[12] = target: T5, Muscarinic acetylcholine receptor M3; assay: Displacement of [3H]-QNB/[3H]-NMS from human recombinant Muscarinic acetylcholine M3 receptor expressed in stable CHO cells after 90 mins by microbeta scintillation counting method; type: cell-based; outline: as §2
Target sequence in this assay (P20309 whole entry): as the sequence (P20309 whole entry, looked up) above

Structure (SMILES)	inhibition [1] [%]	inhibition [2] [%]	Ki [3] [µM]	Ki [4] [µM]	inhibition (D(1B) dopamine receptor) [%]	inhibition [5] [%]	Ki [6] [µM]	Ki [7] [µM]	inhibition [8] [%]	pKi [9]	Ki [10] [µM]	Ki [11] [µM]	Ki [12] [µM]
CC[C@H]1c2cc(C)ccc2OC[C@@]1(C)N (racemic)	< 50	< 50	> 10	> 10	< 50	< 50	> 10	> 10	< 50	< 5	> 10	> 10	> 10
C[C@@]12CN(c3ccccc3)c3ccccc3[C@@H]1CCN2 (racemic)	–	–	> 10	> 10	–	–	> 10	1	–	–	> 10	> 10	> 10
CC[C@H]1c2cc(OC)ccc2CC[C@@]1(C)N (racemic)	< 50	< 50	5.01	> 10	< 50	< 50	5.01	> 10	< 50	5.8	> 10	> 10	> 10
COc1cc(OC)c2c(c1)OC[C@@]1(C)NCC[C@@H]21 (racemic)	< 50	< 50	> 10	> 10	< 50	< 50	> 10	> 10	< 50	5.2	> 10	> 10	> 10
CC[C@H]1c2ccccc2N(c2ccccc2)C[C@@]1(C)N (racemic)	–	–	0.398	> 10	–	–	3.16	> 10	–	–	1	> 10	> 10

From ChEMBL document CHEMBL4304834, “3-Amino-chromanes and Tetrahydroquinolines as Selective 5-HT2B, 5-HT7, or σ1 Receptor Ligands” (ACS Med Chem Lett, 2019)
